Measurements taken from ChEMBL document CHEMBL4033721, “Design, synthesis and evaluation of indole-2-carboxamides with pan anti-mycobacterial activity” (Bioorg Med Chem, 2017).
Converted amounts (≈) assume the structure as drawn.

Columns and labels:
[1] = test system: Mycobacteroides abscessus; assay: Antimycobacterial activity against Mycobacterium abscessus ATCC 19977 after 8 days by resazurin microtiter based colorimetric assay; format: functional; settings: ATCC 19977, 192 h
Method in brief: (§1)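 Resazurin microtiter plate MIC, read by visual scan for growth, in Mueller Hinton II broth. Strains include clinical isolates of M. abscessus complex, M. chelonae, M. avium, M. intracellulare, M. xenopi, P. aeruginosa PAO-1 and S. aureus ATCC 25923.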

[2] = test system: Mycobacteroides abscessus; assay: Antimycobacterial activity against Mycobacterium abscessus isolate DCI 21 after 8 days by resazurin microtiter based colorimetric assay; format: functional; settings: isolate DCI 21, 192 h; method in brief: as §1
[3] = Antimycobacterial activity against Mycobacterium massiliense isolate CIP108297 after 8 days by resazurin microtiter based colorimetric assay; format: functional, Mycobacterium abscessus subsp. massiliense; settings: Mycobacteroides abscessus, isolate CIP108297, 192 h; method in brief: as §1
[4] = Antimycobacterial activity against Mycobacterium massiliense isolate CRM0019 after 8 days by resazurin microtiter based colorimetric assay; format: functional, Mycobacterium abscessus subsp. massiliense; settings: Mycobacteroides abscessus, isolate CRM0019, 192 h; method in brief: as §1
[5] = Antimycobacterial activity against Mycobacterium bolletii ATCC 14472 after 8 days by resazurin microtiter based colorimetric assay; format: functional; settings: Mycobacteroides abscessus, ATCC 14472, 192 h; method in brief: as §1
Mycobacteroides chelonae = assay: Antimycobacterial activity against Mycobacterium chelonae ATCC 35752 after 8 days by resazurin microtiter based colorimetric assay; format: functional; settings: ATCC 35752, 192 h; method in brief: as §1
[6] = test system: Mycobacterium tuberculosis; assay: Antimycobacterial activity against Mycobacterium tuberculosis H37Rv MC2-6206 after 8 days by resazurin microtiter based colorimetric assay; format: functional; settings: H37Rv MC2-6206, 192 h
Method in brief: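 MIC was measured by resazurin microtiter colorimetric assay with visual growth scoring. Medium was 7H9-ADC–0.05% tyloxapol with 0.2% casaminoacids, 48 µg/ml pantothenate and 50 µg/ml L-leucine.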

[7] = test system: Mycolicibacterium smegmatis; assay: Antimycobacterial activity against Mycobacterium smegmatis isolate MC2 155 after 8 days by resazurin microtiter based colorimetric assay; format: functional; settings: str. MC2 155, 192 h
Mycobacterium avium = assay: Antimycobacterial activity against Mycobacterium avium isolate 104 after 8 days by resazurin microtiter based colorimetric assay; format: functional; settings: isolate 104, 192 h
Method in brief: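 M. avium 104 MICs were read by resazurin microtiter colorimetric assay in 96-well plates, with growth scored visually, in Mueller Hinton II medium.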

[8] = test system: Mycobacterium avium-intracellulare; assay: Antimycobacterial activity against Mycobacterium avium-intracellulare isolate 1956 after 8 days by resazurin microtiter based colorimetric assay; format: functional; settings: isolate 1956, 192 h; method in brief: as §1
Mycobacterium xenopi = assay: Antimycobacterial activity against wild type Mycobacterium xenopi isolate 4042 after 8 days by resazurin microtiter based colorimetric assay; format: functional; settings: isolate 4042, 192 h; method in brief: as §1
Pseudomonas aeruginosa = assay: Antibacterial activity against Pseudomonas aeruginosa PAO1 after 8 days by resazurin microtiter based colorimetric assay; format: functional; settings: PAO1, 192 h; method in brief: as §1
Staphylococcus aureus = assay: Antibacterial activity against Staphylococcus aureus ATCC 25923 after 8 days by resazurin microtiter based colorimetric assay; format: functional; settings: ATCC 25923, 192 h; method in brief: as §1
[9] = test system: Mycobacteroides abscessus; assay: Bactericidal activity against Mycobacterium abscessus after 8 days by resazurin microtiter based colorimetric assay; format: functional
Method in brief: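 MBC90 found by subculturing from the MIC wells onto 7H11 agar. Value is the lowest concentration cutting CFU by 90% versus the inoculum.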

Structure (SMILES)	MIC [1] [µg/mL]	MIC [2] [µg/mL]	MIC [3] [µg/mL]	MIC [4] [µg/mL]	MIC [5] [µg/mL]	MIC (Mycobacteroides chelonae) [µg/mL]	MIC [6] [µg/mL]	MIC [7] [µg/mL]	MIC (Mycobacterium avium) [µg/mL]	MIC [8] [µg/mL]	MIC (Mycobacterium xenopi) [µg/mL]	MIC (Pseudomonas aeruginosa) [µg/mL]	MIC (Staphylococcus aureus) [µg/mL]	MBC90 [9] [µg/mL]
CC1CCC(NC(=O)c2cc3ccccc3[nH]2)CC1 (mixture of isomers)	> 32	> 32	16	16	16	16	5	12.5	> 32	> 32	16			
O=C(NC1CCCCCC1)c1cc2ccccc2[nH]1	> 32	> 32	> 32	> 32	> 32	> 32	> 5	> 20						
CCCCCCCCNC(=O)c1cc2ccccc2[nH]1	> 32	> 32	> 32	> 32	> 32	> 32	> 10	> 25						
Cc1cc(C)c2cc(C(=O)NC(C)C34CC5CC(CC(C5)C3)C4)[nH]c2c1 (stereo not given)	16 (≈ 45.6 µM)	> 32	8 (≈ 22.8 µM)	8 (≈ 22.8 µM)	16 (≈ 45.6 µM)	16 (≈ 45.6 µM)	0.31 (≈ 0.884 µM)	> 20	> 32	> 32	> 32			
CCC12CC3CC(C1)CC(NC(=O)c1cc4c(C)cc(C)cc4[nH]1)(C3)C2	> 32	> 32	> 32	> 32	> 32	> 32	0.039 (≈ 0.111 µM)	> 20	> 32	> 32	> 32			
CC(NC(=O)c1cc2ccccc2[nH]1)C12CC3CC(CC(C3)C1)C2 (stereo not given)	16 (≈ 49.6 µM)	16 (≈ 49.6 µM)	8 (≈ 24.8 µM)	8 (≈ 24.8 µM)	16 (≈ 49.6 µM)	2 (≈ 6.2 µM)	> 5	> 20	> 32	32 (≈ 99.2 µM)	8 (≈ 24.8 µM)			
CCC12CC3CC(C1)CC(NC(=O)c1cc4ccccc4[nH]1)(C3)C2	> 32	> 32	> 32	> 32	> 32	> 32	1.25 (≈ 3.88 µM)	> 20	> 32	> 32	1 to 2 (≈ 3.1 to 6.2 µM)			
Cc1cc(C)c2cc(C(=O)NCC34CC5CC(CC(C5)C3)C4)[nH]c2c1	> 32	> 32	> 32	> 32	> 32	> 32	0.16 (≈ 0.476 µM)	> 20	> 32	> 32	1 (≈ 2.97 µM)			
O=C(NCC12CC3CC(CC(C3)C1)C2)c1cc2ccccc2[nH]1	2 (≈ 6.48 µM)	2 (≈ 6.48 µM)	2 (≈ 6.48 µM)	> 32	2 (≈ 6.48 µM)	1 (≈ 3.24 µM)	> 5	> 20	> 32	> 32	4 (≈ 13 µM)			
CCCCCCCNC(=O)c1cc2c(C)cc(C)cc2[nH]1	> 32	> 32	> 32	> 32	32 (≈ 112 µM)	> 32	> 5	5 (≈ 17.5 µM)	> 32	> 32	> 32			
Cc1cc(C)c2cc(C(=O)NC3CCCCCC3)[nH]c2c1	≤ 0.06	≤ 0.06	≤ 0.06	≤ 0.06	≤ 0.06	≤ 0.06	0.08 (≈ 0.281 µM)	0.625 (≈ 2.2 µM)	2 (≈ 7.03 µM)	4 (≈ 14.1 µM)	0.06 to 0.12 (≈ 0.211 to 0.422 µM)	> 160	> 160	0.015 (≈ 0.0527 µM)
Cc1cc(C)c2cc(C(=O)NC3CCCCC3)[nH]c2c1	0.5 (≈ 1.85 µM)	0.25 (≈ 0.925 µM)	0.25 (≈ 0.925 µM)	0.25 (≈ 0.925 µM)	0.25 (≈ 0.925 µM)	0.25 (≈ 0.925 µM)	0.625 (≈ 2.31 µM)	2.5 (≈ 9.25 µM)	> 32	> 32	1 to 2 (≈ 3.7 to 7.4 µM)			
Cc1cc(C)c2cc(C(=O)NC34CC5CC(CC(C5)C3)C4)[nH]c2c1	> 32	32 (≈ 99.2 µM)	> 32	> 32	> 32	> 32	0.0195 (≈ 0.0605 µM)	1.25 to 2.5 (≈ 3.88 to 7.75 µM)	> 32	> 32	> 32			
